Data published in ChEMBL document CHEMBL2146379, “Antimetastatic effect of sulfamate carbonic anhydrase IX inhibitors in breast carcinoma xenografts” (J Med Chem, 2012).
Active and inactive are the calls of the source. The rule behind the calls is not given here.

Legend:
[1] = system: MDA-MB-231; assay: Antimetastatic activity against EGFP tagged human MDA-MB-231 cells expressing CA9 assessed as inhibition of cell migration under normoxic condition after 24 hrs by scratch-wound assay; format: functional, cell-based
How it was run: (§1)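 Scratch-wound migration in confluent monolayers of RPMI 1640/10% FCS/2 mM glutamine-grown cells (eGFP-tagged MDA-MB-231, WRO, FTC-133; untagged RT112, HCT116). Incubation 24 h in normoxia or anoxia with DMSO or inhibitor at increasing concentrations (3.3, 10, 33 μM tested). Wound closure imaged by fluorescence. n = 3 per concentration per cell line; mean ± SEM, Student's t test.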

[2] = system: MDA-MB-231; assay: Antimetastatic activity against EGFP tagged human MDA-MB-231 cells expressing CA9 assessed as inhibition of cell migration under anoxic condition after 24 hrs by scratch-wound assay; format: functional, cell-based; how it was run: as §1
[3] = system: MDA-MB-231; assay: Antimetastatic activity against EGFP tagged human MDA-MB-231 cells expressing CA9 assessed as inhibition of cell migration under anoxic condition at 3.3 uM after 24 hrs by scratch-wound assay; format: functional; conditions: MDA-MB-231, 24 h; how it was run: as §1
[4] = system: RT-112; assay: Antimetastatic activity against CA9 deficient human RT112 cells assessed as inhibition of cell migration under anoxic condition at 33 uM after 24 hrs by scratch-wound assay; format: functional, cell-based; how it was run: as §1
[5] = system: MDA-MB-231; assay: Antimetastatic activity against EGFP tagged human MDA-MB-231 cells expressing CA9 assessed as inhibition of cell spreading under normoxic condition at 33 uM after 60 mins by phalloidin staining; format: functional, cell-based
[6] = system: FTC-133; assay: Antimetastatic activity against EGFP tagged human FTC-133 cells expressing CA9 assessed as inhibition of cell migration under anoxic condition at 33 uM after 24 hrs by scratch-wound assay; format: functional, cell-based; how it was run: as §1
[7] = system: HCT-116; assay: Antimetastatic activity against human HCT116 cells xenografted in mouse assessed as inhibition of lung metastasis; format: functional
[8] = system: MDA-MB-231; assay: Antimetastatic activity against EGFP tagged human MDA-MB-231 cells expressing CA9 assessed as inhibition of cell migration under anoxic condition at 10 uM after 24 hrs by scratch-wound assay; format: functional; conditions: MDA-MB-231, 24 h; how it was run: as §1
[9] = system: MDA-MB-231; assay: Cytotoxicity against EGFP tagged human MDA-MB-231 cells expressing CA9 at 100 uM; format: functional, cell-based
[10] = system: Mus musculus; assay: Toxicity in nu/nu CBA mouse xenografted with EGFP tagged human MDA-MB-231 cells expressing CA9 assessed as change in body weight at 10 mg/kg, ip administered 5 days on 2 days off; format: organism-based; design: dose 10 mg/kg, route intraperitoneal; conditions: in vivo
How it was run: (§2)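 Female nu/nu CBA mice, 10−12 weeks old, 8 per group, injected orthotopically into the fourth inguinal nipple with eGFP-MDA-MB-231 cells (5 × 10⁷ cells/mL in 1:1 serum-free RPMI/Matrigel). From 150 mm³ tumors, dosed 10 mg/kg ip daily (saline, 4% DMSO), 5 days on/2 off. Callipers 3×/week; health checked daily; body weight tracked. Culled at 1000 mm³; lung metastasis by ex vivo clonogenic assay.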

[11] = system: HCT-116; assay: Antimetastatic activity against human HCT116 cells assessed as stimulation of cell migration under anoxic condition at 33 uM after 24 hrs by scratch-wound assay; format: functional; how it was run: as §1
[12] = system: Mus musculus; assay: Toxicity in nu/nu CBA mouse xenografted with EGFP tagged human MDA-MB-231 cells expressing CA9 assessed as signs of intolerance at 10 mg/kg, ip administered 5 days on 2 days off; format: organism-based; design: dose 10 mg/kg, route intraperitoneal; conditions: in vivo; how it was run: as §2
[13] = system: MDA-MB-231; assay: Antimetastatic activity against EGFP tagged human MDA-MB-231 cells expressing CA9 assessed as inhibition of cell spreading under anoxic condition at 33 uM after 60 mins by phalloidin staining; format: functional, cell-based
[14] = system: MDA-MB-231; assay: Antimetastatic activity against EGFP tagged human MDA-MB-231 cells expressing CA9 xenografted in nu/nu CBA mouse tumor assessed as reduction in metastasic burden in lungs at 10 mg/kg, ip, administered 5 days on 2 days off measured on day 10 by clonogenic assay; format: functional, organism-based; design: dose 10 mg/kg; how it was run: as §2
[15] = system: MDA-MB-231; assay: Antimetastatic activity against EGFP tagged human MDA-MB-231 cells expressing CA9 assessed as inhibition of cell migration under anoxic condition at 33 uM after 24 hrs by scratch-wound assay; format: functional; conditions: MDA-MB-231, 24 h; how it was run: as §1
[16] = Antimetastatic activity against EGFP tagged human WRO cells expressing CA9 assessed as inhibition of cell migration under anoxic condition at 100 uM after 24 hrs by scratch-wound assay; format: functional
[17] = system: MDA-MB-231; assay: Antitumor activity against EGFP tagged human MDA-MB-231 cells expressing CA9 xenografted in nu/nu CBA mouse assessed as tumor growth inhibition at 10 mg/kg, ip administered 5 days on 2 days off; format: functional, organism-based; design: dose 10 mg/kg; how it was run: as §2
[18] = biological target: Carbonic anhydrase 9 (Homo sapiens, UniProt Q16790); assay: Inhibition of human recombinant transmembrane CA9 preincubated for 15 mins by stopped-flow CO2 hydration method
How it was run: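 Stopped-flow CO₂ hydration with in-house recombinant human CA, CO₂ 1.7−17 mM. Inhibitor diluted in water from 0.1 mM stock down to 0.01 nM, preincubated with enzyme 15 min at room temperature. Initial velocity from ≥6 traces of the first 5−10% of reaction, uncatalyzed rate subtracted.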

SMILES: NS(=O)(=O)Oc1ccc(NC(=O)Nc2ccc(Cl)cc2)cc1
- inhibition [1]: Active
- inhibition [2]: Active

SMILES: Cc1cc(C)cc(NC(=O)Nc2ccc(OS(N)(=O)=O)cc2)c1
- inhibition at 3.3 µM [3]: 5%
- inhibition [4]: inactive
- inhibition [5]: inactive
- inhibition [6]: Active
- inhibition [7]: inactive
- inhibition at 10 µM [8]: 21%
- Activity [9]: Active
- Activity [10]: Non-toxic
- Activity [11]: 44%
- Activity [12]: Non-toxic
- inhibition [13]: Active
- Activity [14]: Active
- inhibition at 33 µM [15]: 50%
- inhibition at 100 µM [16]: 41%
- growth inhibition (GI) [17]: inactive

SMILES: COc1ccc(NC(=O)Nc2ccc(OS(N)(=O)=O)cc2)cc1
- inhibition [2]: inactive

SMILES: CN(C)c1ccc(NC(=O)Nc2ccc(OS(N)(=O)=O)cc2)cc1
- Ki [18]: 9 nM
- inhibition [2]: inactive

SMILES: NS(=O)(=O)Oc1ccc(NC(=S)Nc2ccc(-c3c4ccc(=O)cc-4oc4cc(O)ccc34)c(C(=O)O)c2)cc1
- inhibition [2]: inactive

SMILES: NS(=O)(=O)Oc1ccc(NC(=O)Nc2ccc([N+](=O)[O-])cc2)cc1
- inhibition [1]: Active
- inhibition [2]: Active

SMILES: NS(=O)(=O)Oc1ccc(NC(=O)Nc2ccc(F)cc2)cc1
- inhibition [1]: Active
- inhibition [2]: Active

SMILES: NS(=O)(=O)Oc1ccc(NC(=O)Nc2c(F)c(F)c(F)c(F)c2F)cc1
- inhibition at 33 µM [15]: 32%

SMILES: NS(=O)(=O)Oc1ccc(-[n+]2c(-c3ccccc3)cc(-c3ccccc3)cc2-c2ccccc2)cc1
- Ki [18]: 14 nM
- inhibition [2]: inactive

SMILES: NS(=O)(=O)Oc1ccc(NC(=O)Nc2ccc(Oc3ccccc3)cc2)cc1
- inhibition at 33 µM [15]: 49%
